Laboratory results taken from ChEMBL document CHEMBL1781968, “δ-Carbolines and their ring-opened analogs: synthesis and evaluation against fungal and bacterial opportunistic pathogens” (Eur J Med Chem, 2011).
Values after ≈ are worked out from the molar mass of the structure shown.

Assays:
[1] = Cytotoxicity against african green monkey Vero cell after 48 hrs by neutral red uptake assay; format: cell-based; conditions: chlorocebus sabaeus, Vero cells; read-out: TC50
Method in brief: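 VERO kidney fibroblasts seeded at 25,000 cells/well and incubated 24 h. Compounds added, highest concentration 10 μg/mL, then 48 h further incubation. Viable cells measured by neutral red assay. IC50 taken from growth-inhibition dose curves. Doxorubicin as positive control, DMSO as vehicle control.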

Aspergillus fumigatus = test: Antifungal activity against Aspergillus fumigatus ATCC 204305 by NCCLS method; format: functional, organism-based
Method in brief: (§1)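 Modified NCCLS microdilution for fungi. Samples in DMSO serially diluted with 0.9% saline, in duplicate, final concentrations from 20 μg/mL down. Inocula matched to 0.5 McFarland (630 nm) and diluted in Sabouraud dextrose broth. Growth, solvent and medium controls included. OD 530 nm read before and after incubation. IC50 from percent growth curve. MIC is no detectable growth. MFC is lowest concentration killing the organism.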

Staphylococcus aureus [2] = test: Antibacterial activity against methicillin-resistant Staphylococcus aureus ATCC 33591 by NCCLS method; format: functional, organism-based
Method in brief: (§2)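 Broth microdilution (modified NCCLS). Samples in DMSO serially diluted in 0.9% saline, tested in duplicate, highest final concentration 20 μg/mL. Inoculum matched to 0.5 McFarland standard by absorbance at 630 nm, then diluted in cation-adjusted Mueller–Hinton broth. Growth, solvent and medium controls on each plate. Absorbance at 530 nm read before and after incubation. IC50 taken from percent growth versus concentration plot; MIC is lowest concentration with no detectable growth; MBC is lowest concentration killing the organism.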

Escherichia coli = test: Antibacterial activity against Escherichia coli by NCCLS method; format: functional, organism-based
Method in brief: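 Modified NCCLS broth microdilution. DMSO-dissolved samples serially diluted in 0.9% saline, tested in duplicate, final concentrations starting at 20 μg/mL. Inoculum set to 0.5 McFarland (absorbance 630 nm) and diluted in cation-adjusted Mueller–Hinton broth. Growth, solvent and medium controls on each plate. Read at 530 nm before and after incubation. IC50 from percent growth versus concentration. MIC is lowest concentration with no detectable growth.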

[3] = tested on: Mycobacterium intracellulare; test: Antibacterial activity against Mycobacterium intracellular ATCC 23068 by alamar blue method; format: functional, organism-based
Method in brief: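 Modified Alamar blue method (Franzblau). Samples in DMSO serially diluted in 0.9% saline, in duplicate, final concentrations starting at 20 μg/mL. Inoculum adjusted to 0.5 McFarland, then diluted in Middlebrook 7H9 with OADC enrichment plus 5% Alamar blue. Fluorescence read (ex 544/em 590 nm) before and after incubation. IC50 from percent growth versus concentration. MIC is no detectable growth.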

Staphylococcus aureus [4] = test: Antibacterial activity against Staphylococcus aureus ATCC 29213 by NCCLS method; format: functional, organism-based; method in brief: as §2
Candida albicans = test: Antifungal activity against Candida albicans ATCC 90028 by NCCLS method; format: functional, organism-based; method in brief: as §1
Cryptococcus neoformans = test: Antifungal activity against Cryptococcus neoformans ATCC 90113 by NCCLS method; format: functional, organism-based; method in brief: as §1

SMILES	CC50 at 48 h [1]	MFC (Aspergillus fumigatus)	MIC (Aspergillus fumigatus)	IC50 (Staphylococcus aureus [2])	MBC (Staphylococcus aureus [2])	MIC (Staphylococcus aureus [2])	IC50 (Escherichia coli)	MBC (Escherichia coli)	MIC (Escherichia coli)	IC50 [3]	MBC [3]	MIC [3]	IC50 (Staphylococcus aureus [4])	MBC (Staphylococcus aureus [4])	MIC (Staphylococcus aureus [4])	MFC (Candida albicans)	MIC (Cryptococcus neoformans)	IC50 (Aspergillus fumigatus)	further results
Cc1ccc(N(CCCCCC2CCCCC2)c2ccc[n+](C)c2)cc1.[I-]	> 10 µg/mL	5 µg/mL	5 µg/mL	1 µg/mL	2.5 µg/mL	2.5 µg/mL	4.5 µg/mL	> 20 µg/mL	20 µg/mL	1.5 µg/mL	2.5 µg/mL	2.5 µg/mL							
C[n+]1cccc(N(CCCCCC2CCCCC2)c2ccc(C(F)(F)F)cc2)c1.[I-]	> 10 µg/mL	5 µg/mL	2.5 µg/mL	0.9 µg/mL	2.5 µg/mL	2.5 µg/mL	3.5 µg/mL	20 µg/mL	20 µg/mL	1 µg/mL	1.3 µg/mL	1.3 µg/mL							
CSc1ccc(N(CCCCCC2CCCCC2)c2ccc[n+](C)c2)cc1.[I-]	> 10 µg/mL	10 µg/mL	10 µg/mL	1 µg/mL	2.5 µg/mL	2.5 µg/mL	5.2 µg/mL	20 µg/mL	20 µg/mL	1 µg/mL	5 µg/mL	1.3 µg/mL	0.3 µg/mL	5 µg/mL	0.6 µg/mL				
Cc1ccccc1N(CCCCCC1CCCCC1)c1ccc[n+](C)c1.[I-]				1 µg/mL	10 µg/mL	2.5 µg/mL	9.4 µg/mL	> 20 µg/mL	> 20 µg/mL	1.6 µg/mL	2.5 µg/mL	2.5 µg/mL	0.3 µg/mL	10 µg/mL	0.6 µg/mL				
CCc1ccc(N(CCCCCC2CCCCC2)c2ccc[n+](C)c2)cc1.[I-]				0.7 µg/mL	2.5 µg/mL	1.3 µg/mL	4 µg/mL	20 µg/mL	20 µg/mL	0.6 µg/mL	5 µg/mL	1.3 µg/mL	0.2 µg/mL	5 µg/mL	3 µg/mL				
C[n+]1cccc(N(CCCCCC2CCCCC2)c2ccccc2C(F)(F)F)c1.[I-]				0.6 µg/mL	5 µg/mL	1.3 µg/mL	9.1 µg/mL	> 20 µg/mL	> 20 µg/mL	1.2 µg/mL	2.5 µg/mL	3.5 µg/mL	0.3 µg/mL	10 µg/mL	0.3 µg/mL				
C[n+]1cccc2c1c1cc(C(F)(F)F)ccc1n2CCCCCC1CCCCC1.[I-]	> 10 µg/mL	> 20 µg/mL	> 20 µg/mL	1.2 µg/mL	10 µg/mL	2.5 µg/mL	7.6 µg/mL	> 20 µg/mL	> 20 µg/mL	0.8 µg/mL	2.5 µg/mL	1.3 µg/mL	0.4 µg/mL	10 µg/mL	0.6 µg/mL	20 µg/mL	0.6 µg/mL	18 µg/mL	IC50 (Candida albicans): 5.8 µg/mL; MIC (Candida albicans): 10 µg/mL; IC50 (Cryptococcus neoformans): 0.4 µg/mL; MFC (Cryptococcus neoformans): 1.3 µg/mL
C[n+]1cccc2c1c1cc(F)ccc1n2CCCCCC1CCCCC1.[I-]	> 10 µg/mL	> 20 µg/mL	20 µg/mL	2.8 µg/mL	20 µg/mL	5 µg/mL	13 µg/mL	> 20 µg/mL	> 20 µg/mL	1.2 µg/mL	5 µg/mL	2.5 µg/mL	0.7 µg/mL	20 µg/mL	1.3 µg/mL	20 µg/mL	1.3 µg/mL	12 µg/mL	IC50 (Candida albicans): 6.5 µg/mL; MIC (Candida albicans): 20 µg/mL; IC50 (Cryptococcus neoformans): 0.6 µg/mL; MFC (Cryptococcus neoformans): 1.3 µg/mL
Cc1ccc2c(c1)c1c(ccc[n+]1C)n2CCCCCC1CCCCC1.[I-]	> 10 µg/mL	> 20 µg/mL	20 µg/mL	1.6 µg/mL	10 µg/mL	5 µg/mL	5.6 µg/mL	> 20 µg/mL	> 20 µg/mL	1.5 µg/mL	5 µg/mL	2.5 µg/mL	0.4 µg/mL	10 µg/mL	0.6 µg/mL	20 µg/mL	2.5 µg/mL	17 µg/mL	IC50 (Candida albicans): 2.9 µg/mL; MIC (Candida albicans): 5 µg/mL; IC50 (Cryptococcus neoformans): 1.3 µg/mL; MFC (Cryptococcus neoformans): 2.5 µg/mL
C[n+]1cccc(N(CCCCCC2CCCCC2)c2cccc(Cl)c2)c1.[I-]	> 10 µg/mL	20 µg/mL	20 µg/mL	1.3 µg/mL	5 µg/mL	2.5 µg/mL	6.5 µg/mL	> 20 µg/mL	> 20 µg/mL	2.1 µg/mL	5 µg/mL	2.5 µg/mL	0.34 µg/mL	5 µg/mL	0.63 µg/mL			12 µg/mL	IC50 (Cryptococcus neoformans): 0.72 µg/mL
O=C(O)c1cn(C2CC2)c2cc(N3CCNCC3)c(F)cc2c1=O [CIPROFLOXACIN]					0.5 µg/mL (≈ 1.51 µM)	0.3 µg/mL (≈ 0.905 µM)	0.005 µg/mL (≈ 0.0151 µM)	0.6 µg/mL (≈ 1.81 µM)	0.3 µg/mL (≈ 0.905 µM)		> 20 µg/mL	0.5 µg/mL (≈ 1.51 µM)		0.5 µg/mL (≈ 1.51 µM)	0.3 µg/mL (≈ 0.905 µM)				
C[n+]1cccc(N(CCCCCC2CCCCC2)c2cccc(C(F)(F)F)c2)c1.[I-]				1.5 µg/mL	5 µg/mL	2.5 µg/mL	4.5 µg/mL	> 20 µg/mL	> 20 µg/mL	2 µg/mL	2.5 µg/mL	2.5 µg/mL							
Cc1cccc(N(CCCCCC2CCCCC2)c2ccc[n+](C)c2)c1.[I-]				1.2 µg/mL	5 µg/mL	2.5 µg/mL	7.7 µg/mL	> 20 µg/mL	> 20 µg/mL	1.1 µg/mL	5 µg/mL	1.3 µg/mL	0.7 µg/mL	5 µg/mL	1.3 µg/mL				
C[n+]1cccc(N(CCCCCC2CCCCC2)c2ccccc2)c1.[I-]	> 10 µg/mL	> 20 µg/mL	> 20 µg/mL	3.4 µg/mL	20 µg/mL	10 µg/mL	7.6 µg/mL	> 20 µg/mL	> 20 µg/mL	2.1 µg/mL	2.5 µg/mL	2.5 µg/mL	0.7 µg/mL	10 µg/mL	1.3 µg/mL	> 20 µg/mL		20 µg/mL	
COc1ccccc1N(CCCCCC1CCCCC1)c1ccc[n+](C)c1.[I-]				1.2 µg/mL	20 µg/mL	5 µg/mL	14 µg/mL	> 20 µg/mL	> 20 µg/mL	1.9 µg/mL	2.5 µg/mL	2.5 µg/mL	0.4 µg/mL	20 µg/mL	0.6 µg/mL				
C[n+]1cccc(N(CCCCCC2CCCCC2)c2ccc(Cl)cc2)c1.[I-]	> 10 µg/mL	> 20 µg/mL	1.6 µg/mL							1 µg/mL		1.6 µg/mL	1.5 µg/mL		3.1 µg/mL	> 20 µg/mL			
C[n+]1cccc2c1c1ccccc1n2CCCCCC1CCCCC1.[I-]	7.5 µg/mL	5 µg/mL	0.63 µg/mL	1.5 µg/mL	5 µg/mL	2.5 µg/mL	5 µg/mL	> 20 µg/mL	> 20 µg/mL	0.55 µg/mL	2.5 µg/mL	1.3 µg/mL				> 20 µg/mL	0.63 µg/mL	0.45 µg/mL	IC50 (Candida albicans): 3 µg/mL; MIC (Candida albicans): 5 µg/mL; IC50 (Cryptococcus neoformans): 0.45 µg/mL; MFC (Cryptococcus neoformans): 5 µg/mL
C[C@@H]1[C@H](O)[C@@H](C)/C=C/C=C/C=C/C=C/C=C/C=C/C=C/[C@H](O[C@@H]2O[C@H](C)[C@@H](O)[C@H](N)[C@@H]2O)C[C@@H]2O[C@](O)(C[C@@H](O)C[C@@H](O)[C@H](O)CC[C@@H](O)C[C@@H](O)CC(=O)O[C@H]1C)C[C@H](O)[C@H]2C(=O)O [AMPHOTERICIN B]		5 µg/mL (≈ 5.41 µM)	1.3 µg/mL (≈ 1.41 µM)														0.63 µg/mL (≈ 0.682 µM)		MFC (Cryptococcus neoformans): 0.63 µg/mL (≈ 0.682 µM)
C[n+]1cccc(N(CCCCCC2CCCCC2)c2ccccc2Cl)c1.[I-]		> 20 µg/mL	> 20 µg/mL	1.1 µg/mL	10 µg/mL	2.5 µg/mL	7.6 µg/mL	> 20 µg/mL	> 20 µg/mL	2.1 µg/mL	5 µg/mL	2.5 µg/mL	0.3 µg/mL	10 µg/mL	0.6 µg/mL				
C[n+]1c2ccccc2cc2[nH]c3ccccc3c21.[I-] [CRYPTOLEPTINE IODIDE]	3.2 µg/mL			20 µg/mL									10 µg/mL				12.5 µg/mL		MIC (Candida albicans): > 250 µg/mL
